Format in all cases: functional
Assay [1] deals with KB. Briefly: Compound was tested for its antitumor activity and the cytotoxicity against KB human carcinoma of the nasopharynx screen. Conditions: read-out: ED50 (the source's name). The gist of the method: (§1)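 Run per the NIH cytotoxicity protocol. Viable cells were counted by trypan blue exclusion and expressed as a percentage of the 0.05% Tween 80–water control. ED₅₀ was estimated from a semilog plot against drug concentration.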

Assay [2] has as its system L1210. The experiment in a line: Compound was tested for its antitumor activity and the cytotoxicity against L1210 lymphoid leukemia screen. Conditions: Mus musculus, read-out: ED50 (the source's name). The gist of the method: as §1
In assay [3] the test system is P388. Briefly: Compound was tested for its antitumor activity and the cytotoxicity against P-388 lymphocytic leukemia screen. Particulars: Mus musculus, read-out: ED50 (the source's name). The gist of the method:
as §1

Values after ≈ are worked out from the molar mass of the structure shown.

Turning to `C=C1CC(C)(Cn2c(N)nc3ncnc-3c2O)OC1=O` (stereo unspecified), the EC50 was above 10 µg/mL in assay [1], 1.3 µg/mL (≈ 4.72 µM) in assay [2] and above 20 µg/mL in assay [3].

With `C=C1CC(C)(Cn2cnc3c(N)ncnc32)OC1=O` (stereo unspecified), the results for the EC50 in assay [1], in assay [2] and in assay [3] were 5 µg/mL (≈ 19.3 µM), 0.3 µg/mL (≈ 1.16 µM) and above 20 µg/mL, respectively.

On to `C=C1CC(C)(Cn2cnc3c(O)ncnc32)OC1=O` (stereo unspecified), for which the EC50 in assay [1] is above 10 µg/mL; in assay [2] it was 2 µg/mL (≈ 7.68 µM); in assay [3], above 20 µg/mL.

As for `COc1cc([C@@H]2c3cc4c(cc3[C@@H](O[C@@H]3O[C@@H]5CO[C@@H](C)O[C@H]5[C@H](O)[C@H]3O)[C@H]3COC(=O)[C@H]23)OCO4)cc(OC)c1O` [ETOPOSIDE], the figures for the EC50 in assay [2] and in assay [3] were 1.58 µg/mL (≈ 2.68 µM) and 1.71 µg/mL (≈ 2.91 µM), respectively.

The values are drawn from ChEMBL document CHEMBL1123705, “Antitumor agents. 86. Synthesis and cytotoxicity of alpha-methylene-gamma-lactone-bearing purines” (1987).
